# Test results: ChEMBL document CHEMBL1765085, “Cytotoxic and apoptosis-inducing activities of triterpene acids from Poria cocos” (J Nat Prod, 2011)
# pIC50: −log10 of the molar value.
# Experiments:
# Format in all cases: functional, cell-based
# [1] = test system: OVCAR-3; assay: Cytotoxicity in human OVCAR3 cells assessed as cell viability after 48 hrs by MTT assay; conditions: OVCAR-3, 48 h
# Summary of the method: (§1)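 Growth conditions: RPMI 1640 for HL60, CRL1579, NIH:OVCAR-3, SK-BR-3, DU145 and PANC-1; D-MEM for A549; MEM for WI-38; all with 10% FBS and antibiotics, 37 °C, 5% CO2. Seeded at 3 × 10^3 cells/well (OVCAR-3 1 × 10^4), then treated 48 h with 10^-4 to 10^-6 M. MTT for 3 h, formazan dissolved in 0.04 M HCl/2-propanol, A570/630. IC50 (50% growth inhibition) from triplicates.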
# [2] = Cytotoxicity in human CRL1579 cells assessed as cell viability after 48 hrs by MTT assay; summary of the method: as §1
# [3] = test system: HL-60; assay: Cytotoxicity in human HL60 cells assessed as cell viability after 48 hrs by MTT assay; conditions: HL-60, 48 h; summary of the method: as §1
# [4] = test system: SK-BR-3; assay: Cytotoxicity in human SK-BR-3 cells assessed as cell viability after 48 hrs by MTT assay; conditions: SK-BR-3, 48 h; summary of the method: as §1
# [5] = test system: A549; assay: Cytotoxicity in human A549 cells assessed as cell viability after 48 hrs by MTT assay; conditions: A549, 48 h; summary of the method: as §1
# [6] = test system: DU-145; assay: Cytotoxicity in human DU145 cells assessed as cell viability after 48 hrs by MTT assay; conditions: DU-145, 48 h; summary of the method: as §1
# [7] = test system: PANC-1; assay: Cytotoxicity in human PANC1 cells assessed as cell viability after 48 hrs by MTT assay; conditions: PANC-1, 48 h; summary of the method: as §1
# [8] = Cytotoxicity in human AZ-521 cells assessed as cell viability after 48 hrs by MTT assay; conditions: AZ-521, 48 h
SMILES,pIC50 [1],pIC50 [2],pIC50 [3],pIC50 [4],pIC50 [5],pIC50 [6],pIC50 [7],pIC50 [8]
C=C(CC[C@@H](C(=O)OC)[C@H]1[C@H](O)C[C@@]2(C)C3=C(CC[C@]12C)[C@@](C)(CCC(=O)OC)[C@H](C(=C)C)CC3)C(C)C [DIMETHYL PORICOATE H],4.31,4.01,5.44,4.80,4.87,4.54,4.35,4.84
C=C(CC[C@@H](C(=O)OC)[C@H]1CC[C@@]2(C)C3=CC[C@@H](C(=C)C)[C@](C)(CCC(=O)OC)C3=CC[C@]12C)C(C)C [DIMETHYL PORICOATE C],4.63,4.56,5.62,4.62,4.08,< 4.00,< 4.00,4.70
C=C(CC[C@@H](C(=O)O)[C@H]1[C@H](O)C[C@@]2(C)C3=CC[C@@H](C(=C)C)[C@](C)(CCC(=O)O)C3=CC[C@]12C)C(C)C [PORICOIC ACID A],< 4.00,,,< 4.00,< 4.00,< 4.00,< 4.00,< 4.00
C=C(CC[C@@H](C(=O)O)[C@H]1[C@H](O)C[C@@]2(C)C3=C(CC[C@]12C)[C@@](C)(CCC(=O)O)[C@H](C(=C)C)CC3)C(C)C [PORICOIC ACID H],< 4.00,,,< 4.00,< 4.00,< 4.00,< 4.00,< 4.00
C=C(CC[C@@H](CO)[C@H]1CC[C@@]2(C)C3=CC[C@@H](C(=C)C)[C@](C)(CCCO)C3=CC[C@]12C)C(C)C [PORICOTRIOL C],4.15,4.12,4.91,4.96,4.10,4.69,4.04,4.88
C=C(C)[C@@H]1CCC2=C(CC[C@]3(C)[C@@H]([C@@H](CCC=C(C)C)C(=O)O)[C@H](O)C[C@@]23C)[C@@]1(C)CCC(=O)O [PORICOIC ACID G],< 4.00,,,< 4.00,< 4.00,< 4.00,< 4.00,< 4.00
C=C(C)[C@@H]1CCC2=C(CC[C@]3(C)[C@@H]([C@@H](CCC=C(C)C)C(=O)OC)[C@H](O)C[C@@]23C)[C@@]1(C)CCC(=O)OC [DIMETHYL PORICOATE G],4.58,4.37,5.06,5.37,4.18,< 4.00,< 4.00,4.46
C=C(CC[C@@H](C(=O)OC)[C@H]1[C@H](O)C[C@@]2(C)C3=CC[C@@H](C(=C)C)[C@](C)(CCC(=O)OC)C3=CC[C@]12C)C(C)C [DIMETHYL PORICOATE A],4.04,< 4.00,4.74,4.49,4.10,< 4.00,< 4.00,4.49
O=c1[nH]cc(F)c(=O)[nH]1 [FLUOROURACIL],< 4.00,< 4.00,5.02,< 4.00,,< 4.00,4.27,< 4.00
C=C(C)[C@@H]1CCC2=C(CC[C@]3(C)[C@@H]([C@H](CO)CCC=C(C)C)[C@H](O)C[C@@]23C)[C@@]1(C)CCCO [PORICOTRIOL G],4.36,4.94,5.12,4.89,4.96,< 4.00,4.75,4.87
C=C(CC[C@@H](C(=O)OC)[C@H]1[C@H](O)C[C@@]2(C)C3=CC[C@H]4C(C)(C)[C@H](O)CC[C@]4(C)C3=CC[C@]12C)C(C)(C)O,4.17,4.12,5.16,4.56,4.38,4.54,4.15,4.84
C=C(CC[C@@H](C(=O)O)[C@H]1CC[C@@]2(C)C3=CC[C@@H](C(=C)C)[C@](C)(CCC(=O)O)C3=CC[C@]12C)C(C)C [PORICOIC ACID C],4.27,< 4.00,4.59,4.62,4.57,4.84,4.16,4.34
C=C(CC[C@@H](CO)[C@H]1[C@H](O)C[C@@]2(C)C3=CC[C@H]4C(C)(C)[C@H](O)CC[C@]4(C)C3=CC[C@]12C)C(C)(C)O,< 4.00,4.85,5.60,< 4.00,< 4.00,< 4.00,< 4.00,< 4.00
C=C(CC[C@@H](CO)[C@H]1[C@H](O)C[C@@]2(C)C3=C(CC[C@]12C)[C@@](C)(CCCO)[C@H](C(=C)C)CC3)C(C)C,< 4.00,5.00,5.54,4.29,4.39,< 4.00,< 4.00,< 4.00
C=C(CC[C@@H](C(=O)O)[C@H]1[C@H](O)C[C@@]2(C)C3=CC[C@H]4C(C)(C)[C@H](O)CC[C@]4(C)C3=CC[C@]12C)C(C)(C)O,5.02,,,4.21,5.40,< 4.00,4.17,4.29
C=C(CC[C@@H](C(=O)OC)[C@H]1CC[C@@]2(C)C3=CC[C@H]4C(C)(C)C(=O)CC[C@]4(C)C3=CC[C@]12C)C(C)C,< 4.00,4.68,4.63,4.56,4.02,< 4.00,< 4.00,4.27
C=C(CCC(C(=O)O)[C@H]1CC[C@@]2(C)C3=CC[C@H]4C(C)(C)C(=O)CC[C@]4(C)C3=CC[C@]12C)C(C)C (stereo not given in full) [DEHYDROEBURICONIC ACID],4.42,4.05,4.53,4.91,5.00,< 4.00,5.26,< 4.00
C=C(CC[C@@H](CO)[C@H]1CC[C@@]2(C)C3=CC[C@H]4C(C)(C)[C@@H](O)CC[C@]4(C)C3=CC[C@]12C)C(C)C,5.19,5.55,5.17,4.93,5.40,< 4.00,4.65,4.90
